Most compounds without a hit are left out; they make up all but 2.5% or so of the library.
DENV2 CPE – DENV2-induced cell death inhibition | DENV2-infected cells, cytopathic effect rescue, plate reader | CPE inhibition, % at 9.99 µM | 1.7% of 350,000 active; in the data active = CPE inhibition above about 20%, passing the limit was not always enough; inconclusive = no clear call, values can overlap the other calls; tested in BHK-21 cells;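 also: 0% = median of neutral control wells and 100% = median of positive control wells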
E-sel inducer – E-selectin induction on HUVECs | P16581 | HUVEC E-selectin immunofluorescence imaging; normalized: neutral wells 0, TNF-alpha wells 100 | activation, % at 7.58 µM | 0.37% of 260,000 active | AID 686992;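 active = mean E-selectin-positive cell signal at least 10% of the positive control, reached in at least 60% of replicates, without over 20% cell loss; inconclusive = no rule given, readout overlaps actives, possibly toxicity-flagged; inactive = the rest, including those meeting only one limit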
Target sequence (P16581 whole entry, looked up): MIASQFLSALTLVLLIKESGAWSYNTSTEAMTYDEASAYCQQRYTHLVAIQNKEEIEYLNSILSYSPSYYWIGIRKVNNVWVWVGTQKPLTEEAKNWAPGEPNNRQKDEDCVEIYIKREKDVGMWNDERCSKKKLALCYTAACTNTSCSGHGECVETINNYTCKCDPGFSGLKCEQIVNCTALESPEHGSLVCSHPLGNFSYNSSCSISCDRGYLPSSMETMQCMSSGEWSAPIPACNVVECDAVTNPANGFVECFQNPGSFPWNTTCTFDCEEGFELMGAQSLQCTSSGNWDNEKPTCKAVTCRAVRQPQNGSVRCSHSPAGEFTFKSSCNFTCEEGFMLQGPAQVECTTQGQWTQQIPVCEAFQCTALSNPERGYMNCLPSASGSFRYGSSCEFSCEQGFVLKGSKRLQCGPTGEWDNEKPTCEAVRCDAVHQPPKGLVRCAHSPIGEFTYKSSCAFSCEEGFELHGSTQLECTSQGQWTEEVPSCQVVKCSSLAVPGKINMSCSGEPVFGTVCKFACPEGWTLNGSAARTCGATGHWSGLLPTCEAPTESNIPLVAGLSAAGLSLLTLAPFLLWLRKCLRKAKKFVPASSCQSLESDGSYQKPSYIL
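Material: HUVEC primary endothelial cells; Amount: 3,000 cells per well; Dosing: single concentration; Medium: EGM-2 growth medium on 0.1% gelatin-coated wells; Read-out basis: percent E-selectin-positive cells; Signal: immunofluorescence imaging; Control set: TNF-alpha, DMSO.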
ERAP1 inh – blocks human ERAP1 aminopeptidase activity | Q9NZ08 | AID 652197 | recombinant ERAP1, Leu-AMC fluorescence, 60 min | inhibition, % at 10.7 µM | 0.15% of 340,000 active;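 active = mean replicate inhibition of at least 30%, or all replicates individually reaching that 30% level; inactive = mean below 30% and not every replicate reaching it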;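 also: 0% = neutral control wells and 100% = L-leucinethiol positive control wells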
PglD DTNB – inhibitors of Campylobacter jejuni PglD acetyltransferase. purified PglD enzyme, DTNB colorimetric CoA detection. inhibition, % at 12.5 µM. 0.098% of 360,000 active; in the data active = inhibition above about 16%, passing the limit was not always enough; inconclusive = no clear call, values can overlap the other calls
SIRT5 block – inhibitors of human sirtuin-5 desuccinylase; Q9NXA8; Purified SirT5, succinyl-peptide AMC, trypsin-coupled fluorescence; inhibition, % at 15 µM; 1.1% of 330,000 active; in the data active = inhibition above about 15%; inconclusive = no clear call, values can overlap the other calls
An asterisk follows results filed as active; ? = inconclusive; . = no result given.

SMILES	DENV2 CPE	E-sel inducer	ERAP1 inh	PglD DTNB	SIRT5 block
O=C(c1ccc(F)cc1)N1CC(=O)N2[C@@H](CO)[C@@H](c3ccc(C#CCC4CCCC4)cc3)[C@@H]2C1	1.9	0.2	4.3	.	3.6
COc1ccc(NC(=O)CN(C)CC(=O)Nc2ccc3c(c2)CCC3)cc1	10.0	.	0.8	.	112.0*
COc1ccc(S(=O)(=O)Nc2ccc3c(c2)C(=O)N([C@H](C)CO)C[C@H](C)[C@H](CN(C)Cc2ccc(Cl)c(Cl)c2)OCCCC[C@@H](C)O3)cc1	41.5*	-0.1	.	-0.6	.
COC(=O)c1cc(OC)c(OC)cc1NC(=O)c1ccccc1	.	.	.	-1.3	.
O=C(c1cccnc1)N1CC2(C1)[C@@H](c1ccccc1)[C@@H](CO)N2C(=O)CC1CC1	30.1*	0.2	-0.2	.	-1.5
COc1cccc(C(=O)Nc2ccc3c(c2)OC[C@@H](C)NC[C@@H](C)[C@H](OC)CN(C)C3=O)c1	22.3*	0.2	-2.2	-1.8	1.1
N#C[C@@H]1[C@@H](c2ccccc2-c2cccc(F)c2)[C@@H](CO)N1C(=O)CN1CCOCC1	-3.8	0.0	-1.4	.	-3.1
COc1ccc2c3c(n(C)c2c1)[C@@H](CO)N(C(=O)C1CC1)CC31CCN(C(=O)CN(C)C)CC1	22.8*	-0.1	2.0	.	-0.5
CC(C)CC#Cc1ccc2c(c1)O[C@@H](CN(C)S(=O)(=O)c1cccc(F)c1)[C@H](C)CN([C@H](C)CO)S2(=O)=O	-0.8	-0.5	-1.4	0.5	19.4*
C[C@H](CO)N1C[C@H](C)[C@H](CN(C)Cc2cccnc2)Oc2ncc(C#CC3(O)CCCC3)cc2C1=O	7.1	0.6	-0.6	-9.8	1.5
C[C@H](NC(=O)C[C@H]1C[C@H]2c3cc(NC(=O)NC4CCCC4)ccc3O[C@H]2[C@H](CO)O1)c1ccccc1	27.9*	0.2	-2.5	3.0	-1.6
Cc1cc(N2CCN(C)CC2)nc2ccc(NC(=S)N3CCCCCC3)cc12	5.0	0.0	.	-1.7	20.4*
COCCC(=O)N1CCC(Oc2ccc(C(=O)NCc3ncc(C)[nH]3)cc2)CC1	4.8	0.0	-2.1	6.7	0.8
CCCCC[C@@H](/C=C/C1C(=O)C=C[C@H]1C/C=C\CCCC(=O)OC)OC(C)=O (stereo partly drawn)	25.4*	.	0.3	1.8	3.3
COc1ccc(S(=O)(=O)Nc2ccc3c(c2)C(=O)N([C@H](C)CO)C[C@H](C)[C@H](CN(C)Cc2ccncc2)OCCCC[C@@H](C)O3)cc1	21.7*	0.0	-0.3	-1.5	0.2
CCOc1cccc(C=Nc2cc(C)cc(C)c2O)c1O	-7.0	.	0.5	-0.4	3.7
C[C@@H]1CN([C@@H](C)CO)C(=O)c2cc(NC(=O)Nc3ccccc3)ccc2O[C@@H]1CN(C)C(=O)Nc1ccc(C(F)(F)F)cc1	-4.0	50.6*	2.2	-1.4	11.0
O=C(NNc1ccccc1)C(CCO)C(=O)NNc1ccccc1	2.2	.	0.2	.	111.9*
O=C(Cc1ccccc1)N1CC2(C1)[C@@H](c1ccccc1)[C@H](CO)N2S(=O)(=O)Cc1ccccc1	42.8*	-0.5	-2.0	.	.
Cc1ccc(S(=O)(=O)Nc2ccc3c(c2)C(=O)N([C@H](C)CO)C[C@@H](C)[C@H](CN(C)S(C)(=O)=O)OCCCC[C@@H](C)O3)cc1	36.0*	-0.2	3.6	-0.7	3.4
Cc1ccc(S(=O)(=O)N[C@@H]2CC[C@@H](CCNC(=O)C3CCOCC3)O[C@@H]2CO)cc1	2.7	-0.3	3.7	-1.5	4.4
COc1ccc(C2Nc3ccccc3C(=O)N2NS(C)(=O)=O)c(OC)c1 (stereo not drawn)	-3.2	-0.4	-8.2	0.7	15.1*
C[C@@H]1CN([C@H](C)CO)C(=O)c2cc(Br)cnc2O[C@H]1CN(C)C(=O)C1CCCCC1	-4.7	-0.2	-5.8	-2.4	-3.0
Cc1nc(NS(=O)(=O)c2cccc([N+](=O)[O-])c2)sc1C(C)(C)C	-5.2	.	-3.3	4.4	0.2
CCOC(=O)Cc1csc(NC(=O)Cc2ccccc2[N+](=O)[O-])n1	-11.5	.	0.0	.	-4.4
SMILES	DENV2 CPE	E-sel inducer	ERAP1 inh	PglD DTNB	SIRT5 block
COc1ccc(C#Cc2ccc([C@H]3[C@H]4CN(C(=O)Nc5ccc(F)cc5)CCCCN4[C@H]3CO)cc2)cc1	-12.1	0.2	0.6	5.7	4.0
Cc1c(O)c2c3c(cccc3c1O)C(=O)N(c1ccccc1)C2=O	.	.	.	5.0	.
CC(C)(C)N(Cc1ccccc1)C(=O)COC(=O)C1CCN(c2ccc(C(F)(F)F)cn2)CC1	43.9*	.	2.2	4.6	-14.1
Cc1cc(C(=O)N/N=C2\CCCc3ccccc32)c(C)o1	-3.5	-0.1	-1.3	.	0.6
O=C(Cc1ccccc1)N1CC2(C1)[C@@H](c1ccccc1)[C@@H](CO)N2S(=O)(=O)Cc1ccccc1	35.3*	0.1	.	.	-1.4
O=C1N[C@@H](Cc2ccccc2)[C@@H](c2ccco2)O1	?	0.0	12.3	0.8	45.0*
CN(C)c1ccc(O)c2c1CC1CC3[C@@H](N(C)C)C(=O)C(C(N)=O)=C(O)[C@]3(O)C(=O)C1=C2O (stereo partly drawn)	-0.4	4.6	4.6	-2.9	33.9*
CC(NC(=O)C1CCN(c2nnc(N3CCCC3=O)s2)CC1)c1ccccc1 (stereo not drawn)	-1.5	.	0.5	-1.5	-2.5
O=C(c1cccnc1)N1CC(=O)N2[C@H](C1)[C@@H](c1ccc(-c3ccccc3F)cc1)[C@@H]2CO	34.7*	0.1	1.0	.	-1.9
Cc1ccccc1C(=O)N1CCN(c2ccc(NC(=O)c3ccc4c(c3)OCO4)cc2)CC1	-1.7	1.0	1.2	.	-3.9
COCC[N+]1(C)CCCCC1	.	1.0	89.0*	1.9	-1.5
CCS(=O)(=O)N1CCCCN2[C@H](CO)[C@@H](c3ccc(-c4ccc(C#N)cc4)cc3)[C@@H]2C1	65.0*	-0.2	-0.3	-3.0	2.4
CN1C(=O)c2cc(NS(C)(=O)=O)ccc2OC[C@@H]2O[C@H](CC(=O)NCc3ccc(-c4ccccc4)cc3)CC[C@H]21	-3.3	0.8	2.0	7.2	2.1
COCC(=O)NCC1CCN(C(=O)C(=O)c2cccs2)CC1	-2.3	-0.1	1.6	.	.
COc1ccc(S(=O)(=O)N(C)C[C@@H]2OCCCC[C@H](C)Oc3ccc(NS(=O)(=O)c4ccccc4)cc3C(=O)N([C@H](C)CO)C[C@@H]2C)cc1	?	.	0.4	-1.0	7.6
Cc1c(C(=O)c2ccc(N(C)C)cc2)c2ccccn2c1CCC#N	-4.0	.	5.2	-6.3	112.1*
CCOc1ccc(NC(=O)CC2C(=O)N(c3ccc(OC)cc3)C(=O)N2CCc2cccs2)cc1 (stereo not drawn)	96.3*	.	-0.1	.	.
CCN(C(=O)CSc1nc2nc(C)cc(C)n2n1)C1CCS(=O)(=O)C1 (stereo not drawn)	-3.3	.	0.4	-3.9	-3.1
COc1cc(=O)[nH]c(SC(C)C(=O)Nc2cccc3ccccc23)n1 (stereo not drawn)	6.0	.	3.7	-4.2	74.9*
CCc1cc2c(=O)[nH]c(Cc3ccc(OC)cc3)nc2s1	-2.4	0.4	1.5	-2.2	-2.7
